Compound activity deposited in PubChem BioAssay by Johns Hopkins Ion Channel Center.
Compounds with a hit are over-represented: about 3.7% of the library has one in this group of screens.
KCNQ1 block – human KCNQ1 channel inhibition | P51787 | CHO-K1 KCNQ1, FluxOR thallium flux fluorescence; stronger effect = higher value | B-score at 10 µM | 310,000 compounds, 1.3% hits | AID 2642;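 active means compounds whose thallium flux B-score, printed positive for inhibition, exceeds three library SD while starting fluorescence stays within three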;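 further: channel opened by potassium depolarization with thallium stimulus after 20 min compound exposure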
hERG rescue – shields human hERG channel from block by proarrhythmic agents; Q12809; CHO-hERG, FluxOR thallium flux, dofetilide IC70 present; activation (rescue from dofetilide block), less the hit threshold, % at 10 µM; 310,000 compounds, 0.51% hits;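 active means activation above the mean of controls blocked by dofetilide plus 5 SD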;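 further: thallium influx through hERG after potassium depolarization seen as dye fluorescence rise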
Kir21 inh – inhibitors of mouse Kir2.1 inward-rectifier potassium channel; B-score at 10 µM; 310,000 compounds, 0.85% hits; P35561; HEK293-Kir2.1, FluxOR thallium flux fluorescence; stronger effect = lower value;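 active means fluorescence ratio B-score at or below minus 3 SD of library scores, with starting-brightness B-score within 2 SD, cut at about -4.2 in these data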;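 further: channel flux triggered by added potassium and thallium sulfate stimulus; B-score of peak minus minimum fluorescence over baseline after thallium stimulus; more negative B-score means stronger Kir2.1 block with less thallium influx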
KCNK9 block – inhibitors of human KCNK9 two-pore domain potassium channel; Q9NPC2; HEK293 KCNK9, FluxOR thallium flux fluorescence; stronger effect = lower value; B-score at 10 µM; 310,000 compounds, 1.2% hits; AID 488922;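 active means ratio B-score over 3 SD below the library mean, with starting fluorescence within 5 SD of its mean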;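 further: negative B-score means less thallium flux so channel inhibition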
Target sequence (Q9NPC2 whole entry, looked up, the tested form may be a part): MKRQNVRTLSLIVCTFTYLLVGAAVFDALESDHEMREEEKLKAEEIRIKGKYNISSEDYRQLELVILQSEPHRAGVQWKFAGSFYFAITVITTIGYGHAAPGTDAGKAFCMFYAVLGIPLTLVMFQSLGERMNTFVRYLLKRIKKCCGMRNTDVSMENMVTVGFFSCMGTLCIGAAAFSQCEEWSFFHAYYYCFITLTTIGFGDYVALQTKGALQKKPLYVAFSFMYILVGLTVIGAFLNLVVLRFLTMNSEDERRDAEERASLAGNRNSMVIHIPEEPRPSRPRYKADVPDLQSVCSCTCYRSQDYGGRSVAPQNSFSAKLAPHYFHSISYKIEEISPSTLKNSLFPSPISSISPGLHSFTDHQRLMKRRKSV
KCNQ1 pot – potentiators or activators of human KCNQ1 potassium channel | 310,000 compounds, 0.35% hits | CHO-K1 KCNQ1, thallium flux FluxOR fluorescence; stronger effect = higher value | P51787 | B-score at 10 µM;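 active means fluorescence ratio B-score, a plate-corrected score, at least three library SD, with initial intensity B-score within 5 SD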
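Medium – assay buffer, equal DMSO in all wells · Material – CHO-K1 cell line with stable KCNQ1 potassium channel expression · Signal – kinetic FluxOR thallium fluorescence, 10-s 1-Hz baseline, 110-s post-stimulus read · Compound – single concentration per compound, DMSO matched to controls · Schedule – 37 °C overnight plating, 90-min dark dye load, 20-min compound pretreatment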
KCNK3 block – human KCNK3 channel inhibition, primary screen. O14649. CHO-KCNK3 thallium flux, FluxOR fluorescence; stronger effect = lower value. B-score at 10 µM. 340,000 compounds, 0.84% hits;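 active means B-score under library mean minus 4 SD, starting fluorescence ratio at most library mean plus 5 SD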;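 further: more negative B-score means stronger inhibition of thallium flux through KCNK3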
Target sequence (O14649 whole entry, looked up): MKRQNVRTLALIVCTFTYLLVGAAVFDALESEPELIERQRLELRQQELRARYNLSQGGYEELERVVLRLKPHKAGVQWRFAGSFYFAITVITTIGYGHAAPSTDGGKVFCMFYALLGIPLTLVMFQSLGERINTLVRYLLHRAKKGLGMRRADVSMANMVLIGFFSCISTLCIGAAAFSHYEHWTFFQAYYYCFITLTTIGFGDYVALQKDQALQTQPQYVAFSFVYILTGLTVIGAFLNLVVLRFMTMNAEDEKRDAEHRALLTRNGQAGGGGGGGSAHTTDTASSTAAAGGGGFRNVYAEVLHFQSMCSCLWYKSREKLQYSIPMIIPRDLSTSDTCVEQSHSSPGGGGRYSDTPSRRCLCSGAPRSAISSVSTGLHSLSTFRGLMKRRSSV
Each line names hits and unclear results; the compound was inactive in the other large screens.

CN(CC(=O)NCC(c1ccco1)N1CCCCC1)S(=O)(=O)c1ccc(Cl)cc1 (stereo unspecified)	none
N/C(Cc1cccc2ccccc12)=N\OC(=O)COc1ccccc1	none
COC1=CC(=O)C(O)=C(CCCCCCC/C=C/CCCCCCCC2=C(O)C(=O)C=C(OC)C2=O)C1=O	KCNQ1 block 10
O=C(COC(=O)/C=C/c1cccc(Cl)c1)NC1CC1	none (no result: KCNQ1 block, hERG rescue, Kir21 inh, KCNK9 block, KCNQ1 pot)
O=C(Cn1nnc2ccccc21)c1cccc([N+](=O)[O-])c1	hERG rescue 5.3
Cn1ncc2c(Nc3ccc([N+](=O)[O-])cc3)nc(Cl)nc21	none
Cc1ccc(C(C)C)c(OCC(=O)OCc2c(C)noc2C)c1	KCNK9 block -7.37
COc1ccc(OCCOCCN2CCN(C)CC2)cc1	none
Cc1cccc(NC(=O)c2cccc(NS(=O)(=O)c3ccc(Cl)cc3)c2)c1	KCNQ1 block 10
COc1ccc(CNCC(O)(c2ccccc2)c2ccc(Cl)cc2)cc1 (stereo unspecified)	Kir21 inh -5.9
Cc1cc(C)c(Cc2c(C)nc3c(C(=O)NCc4ccco4)cnn3c2C)c(C)c1	KCNK9 block -7.3
COc1ccc(-c2c(C)c3ccc(OCC(C)=O)cc3oc2=O)cc1	hERG rescue 5.7 (no result: KCNK3 block)
N#C/C(=N\Nc1cccc([N+](=O)[O-])c1)C(=O)c1ccc(Br)cc1	KCNQ1 block 8
CCCc1nc2ccccc2n1CCc1ccccc1	Kir21 inh -6.33
COc1ccc([N+](=O)[O-])cc1NC(=S)NC(NC(=O)C(c1ccccc1)c1ccccc1)C(Cl)(Cl)Cl (stereo unspecified)	KCNQ1 block 14
Cc1ccc(C(C)NC(=S)NC2CCCCC2)cc1C (stereo unspecified)	hERG rescue 6.2, Kir21 inh -5.3
COc1ccc(OC)c(CNC(=O)C2CCC(=O)N2C(C)C)c1 (stereo unspecified)	none
Cc1nc(N2CCCCC2C)c2c(C)c(C(=O)Nc3cccc(C(F)(F)F)c3)sc2n1 (stereo unspecified)	KCNQ1 block 7
CC(C)Cn1c2c(c(O)c(C(=O)Nc3ccc(F)cc3)c1=O)CCCC2	none
O=C(CNCC1CCCCC1)Nc1ccc(OC(F)(F)F)cc1	KCNQ1 pot 20
O=C(C1=C(O)C(=O)N(c2ncccn2)C1c1cccc(Cl)c1)c1ccco1 (stereo unspecified)	none
O=C(CSc1ccccc1)Nc1ccccc1N1CCOCC1	Kir21 inh -8.5
CCOc1cc(/C=N/NC(=O)c2ccc(O)cc2)ccc1Oc1nc(Cl)ncc1F	KCNK9 block -7.77
O=S(=O)(c1cccc(S(=O)(=O)N2CCCC2)c1)N1CCCCC1	none
CCN(CC)c1ccc(/C=C(\C#N)c2ccccn2)cc1	KCNQ1 block 6, KCNK3 block -11.5
CC(C)n1cnc2c(N(C)c3ccccc3)nc(N(CCN(C)C)Cc3ccccc3)nc21	Kir21 inh -6.78
CC(=O)Nc1ccc(C(=O)OCC(=O)Nc2ccccc2Sc2ccccc2)cc1	KCNK9 block -7.2
CCN(Cc1ccncc1)Cc1cn(C)nc1-c1ccc(Oc2ccccc2)cc1	KCNQ1 block 6
Cc1ccsc1C(=O)N(C)CC(=O)Nc1ccccc1Br	none (no result: KCNQ1 block, hERG rescue, Kir21 inh, KCNK9 block, KCNQ1 pot)
CC(C(=O)Nc1ccc(C#N)cc1)N(C)Cc1cccs1 (stereo unspecified)	none
COc1ccc(CNC(=O)c2n[nH]c3ccccc23)cc1OC	none
COCCn1c(SCC(=O)c2c(N)n(C3CC3)c(=O)[nH]c2=O)nnc1-c1cccc(C)c1	none (no result: KCNQ1 block, hERG rescue, Kir21 inh, KCNK9 block, KCNQ1 pot)
O=C(CO/N=C/c1ccccc1OC(F)F)N1CCc2ccccc21	none
COc1ccc(C(=O)N(C)Cc2ccccn2)cc1OC1CCN(C(C)C)CC1	none
Cc1cccc(CN2CCC(C(=O)Nc3cccc(-c4cccc(F)c4)c3)CC2)n1	Kir21 inh -5.07
COc1ccc(Cl)cc1NC(=O)CN(C)C(=O)Cc1ccc2c(c1)CCC2	Kir21 inh -4.8
O=c1c2ccccc2sn1-c1ccccc1	hERG rescue 6.5
CC(C)NC(=O)Nc1n[nH]c(Nc2ccc(Cl)cc2)n1	hERG rescue 5.3
CC(C)=CCC/C(C)=C/CCC(C)NCCN1CCNCC1 (stereo unspecified)	Kir21 inh -7.37 (no result: KCNK3 block)
Cc1nc(N2CCC(C)CC2)c2c(C)c(C(=O)Nc3ccccc3C(F)(F)F)sc2n1	KCNK9 block -7.4
COCn1c(-c2ccc(OC)cc2)nc2ccccc21	none
Cc1cc(SCC(=O)NCCC2=CCCCC2)nc2ccccc12	Kir21 inh -16
CCOc1ccc(C(=O)NCCc2ccccc2)cc1	none
COc1ccc(/C=N/NC(=O)c2ccn[nH]2)cc1COc1ccc([N+](=O)[O-])c(C)c1	KCNQ1 block 6
CCN(C(=O)COC(=O)c1ccc([N+](=O)[O-])o1)C1CCCCC1	none (no result: KCNQ1 block, hERG rescue, Kir21 inh, KCNK9 block, KCNQ1 pot)
Cc1nn(-c2ccccc2)c2nc(C(Cl)(Cl)Cl)[nH]c(=O)c12	KCNQ1 pot 12
Cn1ccc(NC(=O)Nc2cccc([N+](=O)[O-])c2)n1	KCNQ1 block 6
COc1ccc(CSCC(=O)NCCC(C)C)cc1	none
CCOC(=O)c1ccc(S(=O)(=O)Nc2cc(S(=O)(=O)N3CCOCC3)ccc2O)cc1	none (no result: KCNQ1 block, hERG rescue, Kir21 inh, KCNK9 block, KCNQ1 pot)
CN(C)c1ccc(C(C(=O)NCc2ccccc2)N(Cc2cccnc2)C(=O)c2snc(C(N)=O)c2N)cc1 (stereo unspecified)	KCNQ1 block 8
O=C(Nc1ccc(Nc2ccncc2)cc1)c1ccc([N+](=O)[O-])cc1	none
Cc1cc(C)n2nc(/C(C#N)=C/c3ccccn3)c(C#N)c2n1	none
C=CCNc1nc(Cl)nc(Nc2ccc([N+](=O)[O-])cc2)n1	none
O=c1ccc(-c2ccc(S(=O)(=O)Nc3ccccc3Cl)o2)n[nH]1	none
CNC(=O)NCC12CC3CC(CC(C3)C1)C2	hERG rescue 5.1
N#C/C(=C\c1ccc(-c2ccccc2Cl)o1)C(=O)Nc1nc2ccccc2s1	hERG rescue 10.3
COC(=O)c1cn(CCOc2ccccc2OC)c2ccccc12	none
CCOC(=O)C1(CC2CCCCO2)CCN(S(=O)(=O)c2ccsc2)CC1 (stereo unspecified)	none
COc1ccc(S(=O)(=O)Nc2cc3c(C(C)=O)c(C)oc3c3ccccc23)cc1	KCNK9 block -7.3
COc1ccccc1OCCC(=O)OCC(=O)Nc1ccc2c(c1)OCO2	none (no result: KCNQ1 block, hERG rescue, Kir21 inh, KCNK9 block, KCNQ1 pot)
CCOc1ccc(N2C(=O)CC(Sc3nc4ccc(OCC)cc4s3)C2=O)cc1 (stereo unspecified)	none
Cc1c(C(=O)N(C)C2CCCCC2)sc2ncnc(N3CCN(c4ccccc4F)CC3)c12	none
Cc1ccc(S(=O)(=O)C(C)C(=O)c2ccc3c(c2)OCCO3)cc1 (stereo unspecified)	Kir21 inh -4.3
c1cncc(CNc2nc(-c3cccnc3)nc3ccccc23)c1	none
COc1ccc(/C=N\NC(=S)SCN2C(=O)C3CCC(C)(C2=O)C3(C)C)cc1 (stereo unspecified)	KCNQ1 pot 16
